Assay outcomes: PubChem, several laboratories
In the library only some 4.9% were active in any assay of this set; here they are far more common.
STAT3 act = increases IL-6 driven STAT3 reporter signal | U3A cells, IL-6 STAT3-luciferase reporter, luminescence; 100% = signal with IL-6 EC80 alone | activation (% of control), % at 5.6 µM | actives 0.91% (n = 190,000);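 active = activation above the screen-wide mean of compound activation plus 3 SD, cut at about 130% in these data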
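Material: STAT3-luciferase reporter U3A cells; Probe or stimulus: IL-6 (33 ng/mL); Incubation: compound pre-incubation 1 h before IL-6, then 6 h stimulation at 37 °C; Technique: luminescence from STAT3-driven luciferase reporter; Evaluation: % activation versus median of IL-6-stimulated wells; Controls: IL-6-only high control.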
STAT1 inh = reduces IFN-gamma driven STAT1 reporter signal | NIH 3T3 STAT1-luciferase reporter, luminescence | actives 0.35% (n = 200,000) | inhibition, % at 5.5 µM;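 active = inhibition above a set limit, the mean inhibition across all tested compounds plus 3 SD, cut at about 34% in these data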
STAT3 inh = STAT3 signaling inhibition; actives 0.89% (n = 190,000); U3A cells, IL-6 STAT3-luciferase reporter, luminescence; host cell line lacks STAT1; AID 862; inhibition, % at 5.5 µM;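 active = inhibition above the mean inhibition across all screened compounds plus 3 SD, cut at about 44% in these data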
FLuc stim CS = affects firefly luciferase, flagging false hits in luciferase stimulation screens; P08659; ATPlite luciferase biochemical, luminescence, 10 min; 0 = ATP-free wells, 1 = DMSO control; activation factor at 10 µM; 200,000 tested, under 10 active;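 active = luciferase activation factor, scaled between plate controls, of at least 2 with compound at 10 µM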
Target sequence (P08659 whole entry, looked up): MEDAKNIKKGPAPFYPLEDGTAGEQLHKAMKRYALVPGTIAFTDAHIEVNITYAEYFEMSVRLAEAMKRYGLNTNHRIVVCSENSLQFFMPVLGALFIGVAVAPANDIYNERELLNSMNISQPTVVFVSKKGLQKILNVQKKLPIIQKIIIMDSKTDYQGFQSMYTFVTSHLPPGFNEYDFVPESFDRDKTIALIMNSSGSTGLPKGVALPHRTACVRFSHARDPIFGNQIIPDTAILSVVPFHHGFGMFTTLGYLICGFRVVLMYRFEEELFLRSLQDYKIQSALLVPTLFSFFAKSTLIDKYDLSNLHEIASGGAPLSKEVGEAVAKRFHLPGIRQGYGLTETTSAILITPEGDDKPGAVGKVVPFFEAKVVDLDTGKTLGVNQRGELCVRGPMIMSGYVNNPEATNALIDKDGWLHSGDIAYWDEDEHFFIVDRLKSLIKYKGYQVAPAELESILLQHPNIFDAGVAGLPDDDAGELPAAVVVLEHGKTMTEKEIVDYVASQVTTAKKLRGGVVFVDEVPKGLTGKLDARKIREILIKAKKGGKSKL
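System: Luciferase/luciferin detection reagent, cell-free biochemical luciferase assay | Medium: PBS buffer for ATP | Dosing: Test compounds dosed from 2 mM stocks in 100% DMSO | Timing: 10 min at ambient temperature | Signal: Luminescence measurement of luciferase light output | Evaluation: Luciferase activation, seen as luminescence increase over controls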
FLuc inh counter = inhibits firefly luciferase, flagging false hits in luciferase inhibition screens. P08659. ATPLite firefly luciferase biochemical luminescence, 10 min. inhibition, % at 10 µM. actives 1.5% (n = 200,000). AID 1006;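 active = inhibition above about 50% when tested at 10 µM, limit read from the data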
STAT1 act = activators of IFN-gamma induced STAT1 signaling; actives 2.6% (n = 200,000); AID 932; NIH 3T3 STAT1-luciferase reporter, luminescence; 100% = IFN-gamma alone, no compound; activation (% of control), % at 5.5 µM;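 active = activation above the screen-wide mean activation plus 3 SD, cut at about 130% in these data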
Numbers stand for hits; – = inactive; · = not tested or not shown.

SMILES	STAT3 act	STAT1 inh	STAT3 inh	FLuc stim CS	FLuc inh counter	STAT1 act
Cc1cccc(Cc2nnc(CCC(=O)N3CCCCC3c3nccs3)o2)c1 (stereo not drawn)	–	–	–	–	–	–
O=[n+]1c2c(n([O-])c3c1CCC3)CCCC2	136	–	–	–	–	–
CCNc1nc(C)c2cc(Br)c(=O)n(CC)c2n1	–	–	–	–	–	139
COc1cc(CNc2ccc(CNc3ncn[nH]3)cc2)ccc1OCc1ccccc1	–	–	–	–	–	129.3
N[C@@H](Cc1ccc(O)cc1)c1nnc([C@H](CC(=O)O)NC(=O)C2CCNCC2)o1	·	–	·	–	–	–
CCOC(=O)C1CCCN(C(=O)c2ccc(Cl)c(S(=O)(=O)N3CCCCCC3)c2)C1 (stereo not drawn)	–	–	–	–	–	–
O=C(Nc1nc2ccccc2n1CCN1CCCCC1)c1ccc(Cl)cc1	–	–	–	–	–	–
O=C(CSc1ccc(-c2ccccn2)nn1)N1CCCc2ccccc21	–	–	–	–	–	–
Cc1ccccc1OCC(=O)Nc1nc2ccccc2[nH]1	–	–	–	–	83.7	136.3
CCC1CCCCN1C(=O)COc1ccccc1NC(C)=O (stereo not drawn)	–	–	–	–	–	–
Cc1ccc(-n2[nH]c(C)c(C=Nc3ccc(S(=O)(=O)Nc4nccs4)cc3)c2=O)cc1	–	–	–	–	–	–
COc1ccccc1C(=O)NCC(=O)N/N=C/c1cccc(Cl)c1	–	–	–	–	–	–
O=C(Nc1ccc(Cl)cc1)Nc1cccc(C(=O)O)c1	–	88	99	–	76	–
Cc1ccc(-c2nc3cc(Cl)ccc3o2)cc1	134.6	–	–	–	85.5	162.0
COc1ccc2nc(SCC(=O)/C(C#N)=C(\C)N)[nH]c2c1	–	–	–	–	–	141
CCOCCCNC(=O)CNC(=S)N(Cc1ccc(C)cc1)Cc1ccco1	–	–	–	–	–	–
Cc1cc(C)c(S(=O)(=O)N(C)c2ccccc2)c(C)c1	–	–	–	–	–	–
Cc1noc(/C=C/Nc2ccc(F)cc2F)c1[N+](=O)[O-]	–	–	–	–	–	146.6
COc1ccccc1N/C=C/c1onc(C)c1[N+](=O)[O-]	–	76.0	87.1	–	59.4	–
O=C1c2ccccc2C(=O)N1CCOc1ccccc1	138.1	–	–	·	·	135.2
O=C1c2ccccc2S(=O)(=O)N1Cc1nc2ccccc2s1	–	52	61	–	–	–
COc1cccc(NC(=O)c2ccn(C)n2)c1	–	–	–	–	–	–
CN1C(=O)S/C(=C/c2cccnc2)C1=O	–	–	–	–	–	–
COc1ccc(NC(=O)COC(=O)c2ccc(S(=O)(=O)N(C)c3ccccc3OC)cc2)c(OC)c1	–	–	–	–	–	–
O=C(CCl)Nc1ccc(N=Nc2ccccc2)cc1	–	–	–	–	–	–
SMILES	STAT3 act	STAT1 inh	STAT3 inh	FLuc stim CS	FLuc inh counter	STAT1 act
COc1ccc(/C=N/OC/C(O)=C(\C#N)c2nc3ccccc3[nH]2)cc1OC	–	–	–	–	–	–
CCOc1cc(/C=C/C(=O)Nc2ccc(C(=O)NCCN(CC)CC)cc2)ccc1OCC(C)C	–	–	–	–	–	–
Cc1cc(C(=O)N/N=C/c2sccc2C)no1	–	–	–	–	–	–
O=S(=O)(Nc1cc(Sc2cccc3cccnc23)c(O)c2ccccc12)c1ccc(F)cc1	184	–	–	–	–	141
CCOC(=O)c1sc(/N=C/c2c(O)ccc3ccccc23)cc1C	–	–	–	–	–	–
O=C(N/N=C/c1ccc([N+](=O)[O-])s1)c1ccncc1	–	–	–	–	–	–
O=C(CCC1CCCC1)Nc1ccc(OCC(=O)N2CCOCC2)cc1	–	–	–	–	73.2	–
CCC(C)c1ccc(NC(=O)c2cccnc2)cc1 (stereo not drawn)	–	–	–	–	–	133
COc1ccc(C(=O)Nc2cnc3ccccn3c2=O)cc1	–	–	–	–	–	140
c1ccc(-c2noc(-c3ccc4c(c3)OCO4)n2)nc1	–	53.8	107.3	–	94.1	–
CCCCSc1ncc(C(=O)OCC)c(N)n1	–	–	–	–	–	139.1
CCOc1ccc(N2C(=O)CC(SCCN)C2=O)cc1 (stereo not drawn)	–	–	–	–	56.8	–
Cc1ccc(C(=O)O/N=C(\N)c2cccc([N+](=O)[O-])c2)cc1	–	–	–	–	96.3	147.4
Nc1nnc(CCS(=O)(=O)c2ccc(Br)cc2)s1	–	–	–	–	–	–
O=C(NCCN1C(=O)S/C(=C\c2cccnc2)C1=O)C1=NN(c2ccccc2)C(=O)CC1	–	–	–	–	–	–
N#CC(c1cccc(Cl)c1)c1ccc2c(C(F)(F)F)cc(C(F)(F)F)nc2n1 (stereo not drawn)	–	61	86	–	–	–
Cc1ccc(OC(=O)c2sc3ncn(C)c(=O)c3c2C)cc1	–	–	–	–	–	136
COc1ccc(C(=O)NCC(=O)OCc2ccc(F)cc2)cc1	–	–	–	–	–	–
c1ccc(Cc2nn3c(COc4ccccc4)nnc3s2)cc1	134	–	–	–	–	–
O=[N+]([O-])c1cccnc1N1CCCCC1	–	–	–	–	–	–
O=C(CN1CCN(C/C=C/c2ccccc2)CC1)Nc1cc([N+](=O)[O-])ccc1Cl	–	–	–	–	–	–
CC(C)Cn1c(N)c(C(=O)COC(=O)c2ccc(O)cc2)c(=O)n(C)c1=O	–	–	–	–	–	–
c1ccc(CCNc2nc(-c3cccnc3)cs2)cc1	–	–	–	–	–	133
CC(C)CCNC(=O)c1ccc(-c2ccccc2)cc1	–	–	–	–	–	132.2
N/C(=N\OC(=O)C12CC3CC(CC(C3)C1)C2)c1ccccn1	–	–	–	–	66	142
SMILES	STAT3 act	STAT1 inh	STAT3 inh	FLuc stim CS	FLuc inh counter	STAT1 act
CC(C)CCNC(=O)C(=O)Nc1ccccc1	–	–	–	–	–	128.6
C/C(=N\NS(=O)(=O)c1ccccc1)c1cc(Cl)cc(Cl)c1O	–	–	–	–	–	–
O=C(CCC1CCCC1)Nc1ccc([N+](=O)[O-])cn1	–	–	–	–	–	–
CC(=O)c1cccc(NC(=O)Cn2nc(-c3ccc(Cl)cc3)ccc2=O)c1	–	–	–	–	–	–
Cc1ccc(/C=N/N2CCN(c3ccccn3)CC2)cc1	–	–	–	–	–	142.0
O=C(Cc1ccccc1)NC(=S)Nc1ccc2oc(-c3ccccc3)nc2c1	–	–	–	–	–	–
O=C(Nc1ccc(C(F)(F)F)cc1)c1cccnc1N1CCOCC1	–	–	–	–	–	–
COc1ccc(C(=O)Nc2ccccc2C(N)=O)cc1	–	–	–	–	74	–
CC(C)c1ccc2nc(N)sc2c1	–	–	–	–	67	–
O=C(NNC(=O)C(O)(c1ccccc1)c1ccccc1)C1CC1	–	–	–	–	–	–
Cc1c(C(=O)O)sc2ncn(C)c(=O)c12	–	–	–	–	–	–
CCCNS(=O)(=O)c1ccc(OCC(=O)N2CCCC2)cc1	–	–	–	–	–	–
